pIC50: −log10 of the molar value. Calls of active or inactive are those of the source. The rule behind the calls is not given here.
Legend:
[1] = biological target: T1, C-C chemokine receptor type 3 (Homo sapiens, UniProt P51677); test: Antagonist activity at CCR3 receptor; type: functional
T1 sequence (P51677 whole entry): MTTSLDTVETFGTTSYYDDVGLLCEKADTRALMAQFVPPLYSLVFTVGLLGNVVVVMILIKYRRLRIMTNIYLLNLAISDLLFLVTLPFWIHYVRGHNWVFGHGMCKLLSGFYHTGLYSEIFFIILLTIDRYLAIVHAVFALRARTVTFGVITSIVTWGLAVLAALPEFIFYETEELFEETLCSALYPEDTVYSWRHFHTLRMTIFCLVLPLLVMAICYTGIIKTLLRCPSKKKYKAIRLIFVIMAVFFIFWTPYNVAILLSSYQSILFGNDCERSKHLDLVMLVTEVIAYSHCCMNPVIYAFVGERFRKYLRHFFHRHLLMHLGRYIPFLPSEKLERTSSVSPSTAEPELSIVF

[2] = biological target: T2, C-C chemokine receptor type 3 (Homo sapiens) (UniProt P51677); test: (§1) Antagonist activity at CCR3 receptor in human eosinophils assessed as inhibition of CCL11-induced degranulation after 4 hrs by ELISA; type: functional
T2 sequence (whole entry): T1 sequence (P51677 whole entry)
Outline: (§2)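 Eosinophils isolated from peripheral blood of normal human volunteers; wells pre-blocked with 2.5% BSA in PBS, 2 h, 37 °C. 5 × 10^5 cells in RPMI 1640 with 0.5% BSA, with or without 0.6 nM human CCL11 and varying antagonist concentrations, incubated 4 h at 37 °C, 5% CO2. Supernatant EDN quantified by ELISA; IC50 from dose-response.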

[3] = biological target: T1, C-C chemokine receptor type 3; test: as §1; type: functional; outline: as §2
[4] = biological target: T3, C-C chemokine receptor type 1 (Homo sapiens) (UniProt P32246); test: Inhibition of CCR1 receptor at 10 uM
T3 sequence (whole entry): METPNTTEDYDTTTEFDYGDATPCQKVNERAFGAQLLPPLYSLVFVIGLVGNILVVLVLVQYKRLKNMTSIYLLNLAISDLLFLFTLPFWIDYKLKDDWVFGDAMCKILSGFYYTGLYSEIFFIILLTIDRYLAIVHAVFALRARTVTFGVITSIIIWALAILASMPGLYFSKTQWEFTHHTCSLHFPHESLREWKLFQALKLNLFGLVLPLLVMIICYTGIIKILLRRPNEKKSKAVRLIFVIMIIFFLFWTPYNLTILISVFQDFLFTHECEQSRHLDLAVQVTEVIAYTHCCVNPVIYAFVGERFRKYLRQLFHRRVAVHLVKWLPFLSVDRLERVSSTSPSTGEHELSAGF

[5] = biological target: C-C chemokine receptor type 2 (Homo sapiens) (UniProt P41597); test: Inhibition of CCR2 receptor at 10 uM
Sequence of C-C chemokine receptor type 2 (Homo sapiens) (P41597 whole entry, looked up): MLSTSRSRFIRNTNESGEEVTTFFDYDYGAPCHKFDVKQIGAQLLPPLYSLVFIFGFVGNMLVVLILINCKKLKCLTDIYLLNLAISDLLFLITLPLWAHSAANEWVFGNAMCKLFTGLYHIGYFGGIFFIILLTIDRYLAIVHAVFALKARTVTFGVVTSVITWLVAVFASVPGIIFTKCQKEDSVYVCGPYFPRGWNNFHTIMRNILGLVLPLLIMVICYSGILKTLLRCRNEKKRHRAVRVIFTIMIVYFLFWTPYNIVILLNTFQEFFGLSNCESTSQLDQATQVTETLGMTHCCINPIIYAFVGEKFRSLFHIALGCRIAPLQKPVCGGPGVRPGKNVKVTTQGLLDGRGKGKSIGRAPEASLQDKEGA

[6] = biological target: C-C chemokine receptor type 5 (Homo sapiens) (UniProt P51681); test: Inhibition of CCR5 receptor at 10 uM
Sequence of C-C chemokine receptor type 5 (Homo sapiens) (P51681 whole entry, looked up): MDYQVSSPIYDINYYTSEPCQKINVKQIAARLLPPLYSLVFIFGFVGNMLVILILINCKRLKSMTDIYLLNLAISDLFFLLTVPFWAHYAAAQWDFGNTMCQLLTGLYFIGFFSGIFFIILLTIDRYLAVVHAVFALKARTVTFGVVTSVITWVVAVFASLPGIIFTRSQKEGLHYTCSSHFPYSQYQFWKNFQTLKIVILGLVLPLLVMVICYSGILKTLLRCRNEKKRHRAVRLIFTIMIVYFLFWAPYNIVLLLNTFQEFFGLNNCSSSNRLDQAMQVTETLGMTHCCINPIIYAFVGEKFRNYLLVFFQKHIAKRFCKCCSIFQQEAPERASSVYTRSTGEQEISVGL

[7] = Oral bioavailability in cynomolgus monkey; type: ADME, organism-based, Macaca fascicularis; settings: in vivo

| Structure (SMILES) | pIC50 [1] | further results |
| --- | --- | --- |
| NC(=O)COc1ccccc1NC(=O)N[C@@H]1CCN(Cc2ccc3cc(F)ccc3c2)C1 | 6.96 | – |
| O=C(Nc1ccccc1OCCOCCO)N[C@@H]1CCN(Cc2ccc3cc(F)ccc3c2)C1 | 6.96 | – |
| COCCOc1ccccc1NC(=O)N[C@@H]1CCN(Cc2ccc3cc(F)ccc3c2)C1 | 7.15 | – |
| O=C(Nc1ccc(OCCO)cc1)N[C@@H]1CCN(Cc2ccc3cc(F)ccc3c2)C1 | 7.15 | – |
| O=C(NC1CCN(S(=O)(=O)c2ccccc2O)CC1)N1CCCN(Cc2ccc3cc(F)ccc3c2)CC1 | 7.60 | – |
| O=C1OC2(CCN(Cc3ccc4cc(F)ccc4c3)CC2)c2ccccc2N1Cc1ccccc1 | 5.70 | – |
| O=C(Nc1ccccc1OCCO)N[C@@H]1CCN(Cc2ccc3cc(F)ccc3c2)C1 | 8.77 | inhibition [2]: Dose-dependent effect; pIC50 [3]: 9.06; inhibition [4]: inactive; inhibition [5]: inactive; inhibition [6]: inactive; bioavailability [7]: 22% |
| CN(C)C(=O)COc1ccccc1NC(=O)N[C@@H]1CCN(Cc2ccc3cc(F)ccc3c2)C1 | 6.72 | – |
| CN(C)CCOc1ccccc1NC(=O)N[C@@H]1CCN(Cc2ccc3cc(F)ccc3c2)C1 | 7.30 | – |
| O=C(Nc1ccccc1OCCCCO)N[C@@H]1CCN(Cc2ccc3cc(F)ccc3c2)C1 | 7.29 | – |
| O=C(NC1CCN(S(=O)(=O)c2ccccc2O)CC1)N[C@@H]1CCN(Cc2ccc3cc(F)ccc3c2)C1 | 8.62 | – |
| O=C(Nc1ccccc1COCCO)N[C@@H]1CCN(Cc2ccc3cc(F)ccc3c2)C1 | 8.00 | – |
| CS(=O)(=O)N1CCC(NC(=O)N[C@@H]2CCN(Cc3ccc4cc(F)ccc4c3)C2)CC1 | 7.85 | – |
| O=C(NC1CCN(Cc2ccccc2)CC1)N1CCCN(Cc2ccc3cc(F)ccc3c2)CC1 | 6.42 | – |

Continued, in another order:

| pIC50 [1] | Structure (SMILES) | further results |
| --- | --- | --- |
| 7.55 | O=C(Nc1cccc(OCCO)c1)N[C@@H]1CCN(Cc2ccc3cc(F)ccc3c2)C1 | – |
| 7.36 | COCc1ccccc1NC(=O)N[C@@H]1CCN(Cc2ccc3cc(F)ccc3c2)C1 | – |
| 6.22 | O=C1N(CCc2ccccc2)CCC12CCN(Cc1ccc3cc(F)ccc3c1)CC2 | – |
| 7.30 | O=C(Nc1ccccc1)N[C@@H]1CCN(Cc2ccc3cc(F)ccc3c2)C1 | – |
| 7.92 | O=C(Nc1ccccc1CCO)N[C@@H]1CCN(Cc2ccc3cc(F)ccc3c2)C1 | – |
| 7.30 | O=C(Nc1ccccc1OCCCO)N[C@@H]1CCN(Cc2ccc3cc(F)ccc3c2)C1 | – |
| 7.39 | O=C(NC1CCCCC1)N[C@@H]1CCN(Cc2ccc3cc(F)ccc3c2)C1 | – |
| 7.62 | O=C(Nc1ccccc1CCCO)N[C@@H]1CCN(Cc2ccc3cc(F)ccc3c2)C1 | – |

— ChEMBL document CHEMBL2157934, “Pyrrolidinyl phenylurea derivatives as novel CCR3 antagonists” (Bioorg Med Chem Lett, 2012)
